In publication PMC11649739 (Clinical Pharmacokinetics, 2024):
Where “and” joins values, the source holds several entries; their conditions need not be identical. Identical values can stand only once. Like-named read-outs stand apart in the source and are kept apart here.

Legend:
[1] = assay type: in vivo, human; conditions: human, plasma, oral; for AUC: Entire AUC; for Cmax: Entire Cmax
Summary of the method: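 Ensitrelvir was dosed once daily, 375 mg on day 1 then 125 mg on days 2–5, or 750/250 mg. A population PK model was fitted to 8034 plasma concentrations from 2060 healthy and SARS-CoV-2-infected participants: two-compartment, first-order absorption, with covariates tested on CL/F. Empirical Bayesian estimates from the final model were used to calculate individual exposures for SCORPIO-SR phase III participants.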

[2] = tested on: SARS-CoV-2; assay type: in vivo, human
Summary of the method: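 Phase III SCORPIO-SR participants received ensitrelvir or placebo. Dosing was once daily for 5 days, either 375 mg on day 1 then 125 mg on days 2–5, or 750 mg then 250 mg. Day-1 C24 (also Cmax and AUC) came from empirical Bayesian post hoc estimates. For placebo these were set to 0. Exposures were split into quartiles and boxplotted against change from baseline in viral RNA on day 4. Sub-LLOQ RNA values were set to LLOQ.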

[3] = cited from earlier work
[4] = tested on: cytochrome P450 3A; conditions: drug interactions; cited from earlier work
[5] = tested on: P-glycoprotein; conditions: drug interactions; cited from earlier work
[6] = tested on: breast cancer resistance protein; conditions: drug interactions; cited from earlier work
[7] = tested on: SARS-CoV-2; conditions: cited from earlier work
[8] = Mean, 250 mg group: 750 mg on day 1 and 250 mg on days 2–5
[9] = Median, 250 mg group: 750 mg on day 1 and 250 mg on days 2–5
[10] = body weight 35.0 and 156.0 kg vs median
[11] = final model no. 511, body weight 62.6 kg

With `Cn1cnc(Cn2c(=O)[nH]/c(=N\c3cc4cn(C)nc4cc3Cl)n(Cc3cc(F)c(F)cc3F)c2=O)n1` [ensitrelvir] as the compound, how does the concentration at 24 h ([1]; C24_d1, Median, 250 mg group: 750 mg on day 1 and 250 mg on days 2–5, 24 h postdose on day 1) read?
The concentration at 24 h was 34.2 µg/mL.

And the concentration at 24 h ([1]; C24_d1, Minimum, 125 mg group: 375 mg on day 1 and 125 mg on days 2–5, 24 h postdose on day 1)?
Its concentration at 24 h is 8.43 µg/mL.

And the concentration at 24 h ([1]; C24_d1, Minimum, 250 mg group: 750 mg on day 1 and 250 mg on days 2–5, 24 h postdose on day 1)?
Its concentration at 24 h is 19.4 µg/mL.

And the concentration at 24 h ([1]; C24_d5, Maximum, 125 mg group: 375 mg on day 1 and 125 mg on days 2–5, 24 h postdose on day 5)?
Its concentration at 24 h is 35.2 µg/mL.

What about the concentration at 24 h ([1]; C24_d5, Maximum, 250 mg group: 750 mg on day 1 and 250 mg on days 2–5, 24 h postdose on day 5) of the same compound?
Its concentration at 24 h is 80.9 µg/mL.

And the concentration at 24 h ([1]; C24_d5, Mean, 125 mg group: 375 mg on day 1 and 125 mg on days 2–5, 24 h postdose on day 5)?
Its concentration at 24 h is 19.5 µg/mL.

What about the concentration at 24 h ([1]; C24_d5, Mean, 250 mg group: 750 mg on day 1 and 250 mg on days 2–5, 24 h postdose on day 5) of the same compound?
Its concentration at 24 h is 41.8 µg/mL.

And the concentration at 24 h ([1]; C24_d5, Median, 125 mg group: 375 mg on day 1 and 125 mg on days 2–5, 24 h postdose on day 5)?
The concentration at 24 h was 19.2 µg/mL.

What about the concentration at 24 h ([1]; C24_d5, Median, 250 mg group: 750 mg on day 1 and 250 mg on days 2–5, 24 h postdose on day 5) of the same compound?
The concentration at 24 h was 40.8 µg/mL.

And the concentration at 24 h ([1]; C24_d5, Minimum, 125 mg group: 375 mg on day 1 and 125 mg on days 2–5, 24 h postdose on day 5)?
The concentration at 24 h was 10.5 µg/mL.

And the concentration at 24 h ([1]; C24_d5, Minimum, 250 mg group: 750 mg on day 1 and 250 mg on days 2–5, 24 h postdose on day 5)?
The concentration at 24 h was 24.3 µg/mL.

What about the AUC ([1]; Mean, 125 mg group: 375 mg on day 1 and 125 mg on days 2–5) of the same compound?
Its AUC is 2570 µg·h/mL.

What about the AUC [1, 8] of the same compound?
The AUC was 5430 µg·h/mL.

What about the AUC ([1]; Median, 125 mg group: 375 mg on day 1 and 125 mg on days 2–5) of the same compound?
Its AUC is 2530 µg·h/mL.

What about the AUC [1, 9] of the same compound?
The AUC was 5320 µg·h/mL.

And the Cmax [1, 8]?
The Cmax was 56.4 µg/mL.

What about the Cmax [1, 9] of the same compound?
Its Cmax is 55.1 µg/mL.

And the “antiviral effects between the 375/125 mg and 750/250 mg doses” value ([2]; C24 on day 1 between 8.43 and 61.0 μg/mL)?
The value was “did not differ”.

What about the “virus RNA decrease across exposure categories (C24 on day 1 quartiles)” value ([2]; day 4, within the exposure range evaluated, phase III of SCORPIO-SR) of the same compound?
The value was “decreased to a similar extent in all categories”.

And the “change from baseline in the amount of SARS-CoV-2 viral RNA on day 4, versus placebo” value ([2]; ensitrelvir dosing groups, phase III of SCORPIO-SR)?
The value was “lower in the ensitrelvir dosing group than in the placebo group”.

And the “Interindividual variability of CL/F” value (base model)?
Its value is 28.9%.

What about the “Interindividual variability of Ka” value (base model) of the same compound?
The value was 88.1%.

And the “Interindividual variability of Vc/F” value (base model)?
The value was 23.2%.

What about the “range of the ratios of the minimum and maximum values to the median of BW for AUC” value [10] of the same compound?
Its value is 0.623–1.353.

What about the “range of the ratios of the minimum and maximum values to the median of BW for Cmax” value [10] of the same compound?
Its value is 0.410–1.741.

And the “Interindividual variability of CL/F, Estimate (95% CI)” value (final model no. 511)?
The value was 21.3% and 21.3 (19.7–22.8) %.

What about the “Interindividual variability of Ka, Estimate (95% CI)” value (final model no. 511) of the same compound?
The value was 72.9% and 72.9 (64.3–80.6) %.

And the “Interindividual variability of Vc/F, Estimate (95% CI)” value (final model no. 511)?
Its value is 14.7% and 14.7 (12.8–16.3) %.

What about the “Intraindividual variability: additive residual error, Estimate (95% CI)” value (final model no. 511) of the same compound?
Its value is 0.0317 (0.0224–0.0410) µg/mL.

And the “Intraindividual variability: proportional residual error, Estimate (95% CI)” value (final model no. 511)?
Its value is 19.9 (18.5–21.3) %.

What about the “Q/F, Estimate (95% CI)” value (final model no. 511) of the same compound?
The value was 0.539 (0.321–0.757) L/h.

And the “Vp/F, Estimate (95% CI)” value (final model no. 511)?
The value was 2.50 (1.80–3.20) L.

What about the “CL/F, Estimate (95% CI)” value [11] of the same compound?
Its value is 0.211 (0.208–0.214) L/h.

And the “Vc/F, Estimate (95% CI)” value [11]?
Its value is 14.7 (13.9–15.5) L.

And the “Additive residual error, Bootstrap estimate Median (95% CI)” value (final model no. 511, bootstrap)?
Its value is 0.0331 (0.00945–0.0570) µg/mL.

What about the “CL/F, Bootstrap estimate Median (95% CI)” value (final model no. 511, bootstrap) of the same compound?
The value was 0.211 (0.207–0.214) L/h.

What about the “Effect of body weight on Vc/F, Bootstrap estimate Median (95% CI)” value (final model no. 511, bootstrap) of the same compound?
Its value is 1.04 (0.959–1.11).

What about the “Effect of food on Ka, Bootstrap estimate Median (95% CI)” value (final model no. 511, bootstrap) of the same compound?
Its value is 0.599 (0.447–1.00).

What about the “Effect of formulation on Ka, Bootstrap estimate Median (95% CI)” value (final model no. 511, bootstrap) of the same compound?
Its value is 0.367 (0.280–0.469).

What about the “Interindividual variability of CL/F, Bootstrap estimate Median (95% CI)” value (final model no. 511, bootstrap) of the same compound?
The value was 21.3 (20.0–23.0) %.

What about the “Interindividual variability of Ka, Bootstrap estimate Median (95% CI)” value (final model no. 511, bootstrap) of the same compound?
The value was 72.1 (64.4–80.4) %.

What about the “Interindividual variability of Vc/F, Bootstrap estimate Median (95% CI)” value (final model no. 511, bootstrap) of the same compound?
The value was 14.6 (12.7–16.5) %.

And the “Ka, Bootstrap estimate Median (95% CI)” value (final model no. 511, bootstrap)?
The value was 1.50 (1.23–1.80) 1/h.

What about the “Proportional residual error, Bootstrap estimate Median (95% CI)” value (final model no. 511, bootstrap) of the same compound?
The value was 19.8 (18.6–21.2) %.

What about the “Q/F, Bootstrap estimate Median (95% CI)” value (final model no. 511, bootstrap) of the same compound?
The value was 0.534 (0.331–0.823) L/h.

What about the “Vc/F, Bootstrap estimate Median (95% CI)” value (final model no. 511, bootstrap) of the same compound?
The value was 14.8 (13.9–15.5) L.

What about the “Vp/F, Bootstrap estimate Median (95% CI)” value (final model no. 511, bootstrap) of the same compound?
Its value is 2.49 (1.74–3.26) L.

And the “Effect of formulation on Ka, Estimate (95% CI)” value (final model no. 511, multiplier, tablet vs suspension)?
The value was 0.362 (0.262–0.462).

And the “Effect of body weight on Vc/F, Estimate (95% CI)” value (final model no. 511, power exponent on body weight/62.6)?
Its value is 1.04 (0.960–1.12).

And the “Ka, Estimate (95% CI)” value (final model no. 511, typical value (suspension, not within 2 h after a meal))?
Its value is 1.50 (1.25–1.75) 1/h.

And the “effect of food intake on pharmacokinetic profiles” value [3]?
Its value is “not substantially affected”.

And the “recovered in the urine as unchanged ensitrelvir” value ([3]; dose groups ranging from 20 to 1000 mg)?
Its value is 12.9–21.8%.

And the “effect of fed state on Cmax” value ([3]; fed state with a high-fat/high-calorie meal vs fasted, phase I study)?
Its value is “not affected”.

What about the “pharmacokinetic profiles among various populations” value ([3]; including healthy white participants) of the same compound?
The value was “not meaningfully different”.

And the “terminal elimination half-life (t½,z)” value ([3]; single administration)?
The value was 42.2 to 48.1 h.

And the “increase of Cmax and AUC0–inf with dose” value ([3]; single oral administration, 20 to 2000 mg, fasted state)?
Its value is “almost dose-proportional”.

And the “time at which maximum plasma concentration is reached” value ([3]; single oral administration)?
The value was “around 2.50 h”.

What about the “inhibition of cytochrome P450 3A” value [4] of the same compound?
The value was “inhibits”.

And the “inhibition of P-glycoprotein” value [5]?
The value was “inhibits”.

What about the “inhibition of breast cancer resistance protein” value [6] of the same compound?
The value was “inhibits”.

What about the “time to five COVID-19 symptoms” value ([7]; 125-mg group, phase III of SCORPIO-SR) of the same compound?
Its value is 167.9 h.

And the “clearance of SARS-CoV-2” value ([7]; both dose groups 375/125 mg and 750/250 mg)?
Its value is “rapid clearance of SARS-CoV-2”.
